Results on 25 compounds are retold here after ChEMBL document CHEMBL1806364, “Discovery of vinylogous carbamates as a novel class of β-ketoacyl-acyl carrier protein synthase III (FabH) inhibitors” (Bioorg Med Chem, 2011).

≈ marks a conversion by molar mass, not a printed value.

By MIC is commonly meant the smallest concentration in the dilution series that meets the test's criterion for growth inhibition. Broadly, the IC50 is the concentration that inhibits the measured activity by half.

For series [1], the system named is Escherichia coli. Put plainly: Antibacterial activity against Escherichia coli after 24 hrs by MTT assay. The series is classed as functional. Summed up: (§1)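 Broth microdilution in Mueller-Hinton medium. Compound stock 100 µg/mL in DMSO, serially diluted into medium. Inoculum about 10⁵ cfu/mL, incubated 37 °C for 24 h. After visual MIC reading, MTT (2 mg/mL in PBS pH 7.4) added, 4–5 h at room temperature. Dye extracted with isopropanol containing 5% 1 mol/L HCl for 12 h, OD read at 550 nm.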
On the technique in general: Tetrazolium dyes change colour on reduction, which living cells bring about.

Series [2] relates to Pseudomonas fluorescens. Put plainly: Antibacterial activity against Pseudomonas fluorescens after 24 hrs by MTT assay. The series is classed as functional. In a few lines: as §1
The test system of series [3] is Bacillus subtilis. Put plainly: Antibacterial activity against Bacillus subtilis after 24 hrs by MTT assay. The series is classed as functional. Summed up:
as §1

The subject of series [4] is Staphylococcus aureus. Nature of the series: Antibacterial activity against Staphylococcus aureus after 24 hrs by MTT assay. The series is classed as functional. Summed up: as §1
Series [5] addresses T1, 3-oxoacyl-[acyl-carrier-protein] synthase 3 (Escherichia coli, UniProt C3TDZ2).
T1 sequence (C3TDZ2 whole entry): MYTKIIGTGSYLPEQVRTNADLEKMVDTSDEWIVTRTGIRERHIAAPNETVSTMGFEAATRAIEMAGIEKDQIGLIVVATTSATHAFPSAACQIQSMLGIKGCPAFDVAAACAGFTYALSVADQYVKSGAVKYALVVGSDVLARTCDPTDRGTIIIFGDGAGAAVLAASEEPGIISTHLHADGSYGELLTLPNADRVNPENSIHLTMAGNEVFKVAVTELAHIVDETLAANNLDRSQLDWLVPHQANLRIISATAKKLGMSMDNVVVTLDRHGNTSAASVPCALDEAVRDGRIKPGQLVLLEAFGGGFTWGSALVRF
Nature of the series: Inhibition of Escherichia coli FabH expressed in Escherichia coli DH10B cells assessed as incorporation of 3[H] after 25 mins by liquid scintillation. In a few lines:
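Native E. coli FabH overexpressed from pET30 in DH10B cells and purified by Q-Sepharose, MonoQ and hydroxyapatite chromatography. Reaction mix contains 0.25 mM MgCl₂, acetyl-CoA, 0.5 mM NADH and 0.5 mM NADPH, run 25 min. Stopped with ice-cold 50% TCA, protein pelleted, washed with 10% TCA, dissolved in 0.5 M NaOH. Incorporated ³H counted by liquid scintillation. DMSO at most 2% final; IC50 determined.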

A short description of series [6]: Toxicity in erythrocytes assessed as hemolytic activity. The series is classed as cell-based. The settings on record: erythrocyte.

For `CCOC(=O)/C(=C/Nc1ccc([N+](=O)[O-])cc1)c1ccc(OCc2ccccc2)cc1`, the MIC in series [1], in series [2], in series [3] and in series [4] was above 50 µg/mL each time.
For `CCOC(=O)/C(=C\Nc1ccc(C(C)C)cc1)c1ccc(OCc2ccccc2)cc1`, the MIC in series [1] came out at 3.12 µg/mL (≈ 7.52 µM); in series [2] it was 3.12 µg/mL (≈ 7.52 µM); in series [3], 25 µg/mL (≈ 60.2 µM); in series [4], 12.5 µg/mL (≈ 30.1 µM).
Take `CCOC(=O)/C(=C/Nc1ccc(Br)cc1Br)c1ccc(OCc2ccccc2)cc1`: the MIC in series [1] worked out at 3.13 µg/mL (≈ 5.89 µM); in series [2], 12.5 µg/mL (≈ 23.5 µM); in series [3] it was 12.5 µg/mL (≈ 23.5 µM); in series [4], 12.5 µg/mL (≈ 23.5 µM).
For `CCOC(=O)/C(=C/Nc1ccc(C(C)C)cc1)c1ccc(OCc2ccccc2)cc1`, the MIC in series [1] came out at 6.25 µg/mL (≈ 15 µM); in series [2], 6.25 µg/mL (≈ 15 µM); in series [3] it was 12.5 µg/mL (≈ 30.1 µM); in series [4], 25 µg/mL (≈ 60.2 µM). The concentration for half-maximal inhibition (IC50) in series [5] is 8.5 µM. Further, in series [6], the LC30 is above 10000 µg/mL.
In the case of `CCOC(=O)/C(=C\Nc1ccccc1Cl)c1ccc(OCc2ccccc2)cc1`, the MIC in series [1] is 12.5 µg/mL (≈ 30.6 µM); in series [2], 25 µg/mL (≈ 61.3 µM); in series [3] it was above 50 µg/mL; in series [4], above 50 µg/mL. In series [5], the concentration for half-maximal inhibition (IC50) came to 28 µM. Also, in series [6], the LC30 was above 10000 µg/mL.
In the case of `CCOC(=O)/C(=C/Nc1ccc(C)cc1)c1ccc(OCc2ccccc2)cc1`, the MIC in series [1], in series [2], in series [3] and in series [4] was above 50 µg/mL in each case.
As to `CCOC(=O)/C(=C/Nc1ccc(F)cc1)c1ccc(OCc2ccccc2)cc1`, the MIC came to 6.25 µg/mL (≈ 16 µM) in series [1], 12.5 µg/mL (≈ 31.9 µM) in series [2], 25 µg/mL (≈ 63.9 µM) in series [3] and 12.5 µg/mL (≈ 31.9 µM) in series [4].
For the compound `CCOC(=O)/C(=C\Nc1ccc(Br)cc1Br)c1ccc(OCc2ccccc2)cc1`, the MIC in series [1] was determined as 12.5 µg/mL (≈ 23.5 µM); in series [2] it was 12.5 µg/mL (≈ 23.5 µM); in series [3], 25 µg/mL (≈ 47.1 µM); in series [4], 25 µg/mL (≈ 47.1 µM). For the same compound, in series [5], the IC50 was 24 µM. Besides, the LC30 in series [6] was above 10000 µg/mL.
On to `CCOC(=O)/C(=C/Nc1ccc(Br)cc1)c1ccc(OCc2ccccc2)cc1`, for which the MIC in series [1], in series [2], in series [3] and in series [4] was above 50 µg/mL each time. In series [5], the IC50 came to 43 µM. In series [6], the LC30 is above 10000 µg/mL.
As to `NC[C@H]1O[C@H](O[C@H]2[C@H](O)[C@@H](O[C@H]3O[C@H](CO)[C@@H](O)[C@H](N)[C@H]3O)[C@H](N)C[C@@H]2N)[C@H](N)[C@@H](O)[C@@H]1O` [BEKANAMYCIN], the MIC in series [1] amounted to 3.12 µg/mL (≈ 6.46 µM); in series [2] it was 3.12 µg/mL (≈ 6.46 µM); in series [3], 0.39 µg/mL (≈ 0.807 µM); in series [4], 1.56 µg/mL (≈ 3.23 µM).
Consider `CCOC(=O)/C(=C\Nc1ccccc1F)c1ccc(OCc2ccccc2)cc1`, for which the MIC is 12.5 µg/mL (≈ 31.9 µM) in series [1], 25 µg/mL (≈ 63.9 µM) in series [2], above 50 µg/mL in series [3] and 25 µg/mL (≈ 63.9 µM) in series [4].
For `CCOC(=O)/C(=C/Nc1ccccc1Cl)c1ccc(OCc2ccccc2)cc1`, the MIC in series [1] is 25 µg/mL (≈ 61.3 µM); in series [2], above 50 µg/mL; in series [3], 25 µg/mL (≈ 61.3 µM); in series [4] it was 12.5 µg/mL (≈ 30.6 µM).
As to `CCOC(=O)/C(=C\Nc1ccc(Cl)cc1Cl)c1ccc(OCc2ccccc2)cc1`, the MIC in series [1], in series [2], in series [3] and in series [4] was 25 µg/mL (≈ 56.5 µM) each time.
For the compound `CCOC(=O)/C(=C\Nc1ccc(F)cc1)c1ccc(OCc2ccccc2)cc1`, the MIC is 3.12 µg/mL (≈ 7.98 µM) in series [1], 3.12 µg/mL (≈ 7.98 µM) in series [2], 25 µg/mL (≈ 63.9 µM) in series [3] and above 50 µg/mL in series [4]. The IC50 in series [5] came out at 8.2 µM. Moreover, the LC30 in series [6] is above 10000 µg/mL.
On to `CCOC(=O)/C(=C/Nc1ccccc1)c1ccc(OCc2ccccc2)cc1`, for which the MIC in series [1] amounted to 6.25 µg/mL (≈ 16.7 µM); in series [2], 6.25 µg/mL (≈ 16.7 µM); in series [3], 25 µg/mL (≈ 66.9 µM); in series [4], 25 µg/mL (≈ 66.9 µM).
`CCOC(=O)/C(=C/Nc1ccc(Cl)cc1)c1ccc(OCc2ccccc2)cc1`: the MIC in series [1] is 25 µg/mL (≈ 61.3 µM); in series [2] it was 25 µg/mL (≈ 61.3 µM); in series [3], 25 µg/mL (≈ 61.3 µM); in series [4], above 50 µg/mL.
With `CCOC(=O)/C(=C/Nc1ccc(F)cc1F)c1ccc(OCc2ccccc2)cc1`, the MIC in series [1] was 25 µg/mL (≈ 61.1 µM); in series [2], 25 µg/mL (≈ 61.1 µM); in series [3], 12.5 µg/mL (≈ 30.5 µM); in series [4], 12.5 µg/mL (≈ 30.5 µM).
Consider `CCOC(=O)/C(=C\Nc1ccc(F)cc1F)c1ccc(OCc2ccccc2)cc1`, for which the minimal inhibitory concentration (MIC) in series [1] was 6.25 µg/mL (≈ 15.3 µM); in series [2] it was 12.5 µg/mL (≈ 30.5 µM); in series [3], above 50 µg/mL; in series [4], above 50 µg/mL.
For `CCOC(=O)/C(=C/Nc1ccccc1F)c1ccc(OCc2ccccc2)cc1`, the MIC in series [1] was 25 µg/mL (≈ 63.9 µM); in series [2], above 50 µg/mL; in series [3], above 50 µg/mL; in series [4], above 50 µg/mL.
In the case of `CCOC(=O)/C(=C/Nc1ccc(Cl)cc1Cl)c1ccc(OCc2ccccc2)cc1`, the minimum inhibitory concentration (MIC) is 25 µg/mL (≈ 56.5 µM) in series [1], 25 µg/mL (≈ 56.5 µM) in series [2], above 50 µg/mL in series [3] and above 50 µg/mL in series [4].
For `CCOC(=O)/C(=C\Nc1ccc(Br)cc1)c1ccc(OCc2ccccc2)cc1`, the minimal inhibitory concentration (MIC) stood at 1.56 µg/mL (≈ 3.45 µM) in series [1], 1.56 µg/mL (≈ 3.45 µM) in series [2], 50 µg/mL (≈ 111 µM) in series [3] and 25 µg/mL (≈ 55.3 µM) in series [4]. Also, the IC50 in series [5] amounted to 3.3 µM. Also, the LC30 in series [6] is above 10000 µg/mL.
As to `CCOC(=O)/C(=C\Nc1ccc(C)cc1)c1ccc(OCc2ccccc2)cc1`, the MIC is 0.78 µg/mL (≈ 2.01 µM) in series [1], 1.56 µg/mL (≈ 4.03 µM) in series [2], 25 µg/mL (≈ 64.5 µM) in series [3] and 25 µg/mL (≈ 64.5 µM) in series [4]. Further, the concentration for half-maximal inhibition (IC50) in series [5] stood at 2.6 µM. Further, the LC30 in series [6] is above 10000 µg/mL.
For `CCOC(=O)/C(=C\Nc1ccccc1)c1ccc(OCc2ccccc2)cc1`, the MIC in series [1] came out at 12.5 µg/mL (≈ 33.5 µM); in series [2], 25 µg/mL (≈ 66.9 µM); in series [3], 25 µg/mL (≈ 66.9 µM); in series [4], 50 µg/mL (≈ 134 µM).
Regarding `CCOC(=O)/C(=C\Nc1ccc(Cl)cc1)c1ccc(OCc2ccccc2)cc1`, the minimum inhibitory concentration (MIC) in series [1] worked out at 12.5 µg/mL (≈ 30.6 µM); in series [2], 6.25 µg/mL (≈ 15.3 µM); in series [3], 25 µg/mL (≈ 61.3 µM); in series [4], 25 µg/mL (≈ 61.3 µM).
Turning to `CCOC(=O)/C(=C\Nc1ccc([N+](=O)[O-])cc1)c1ccc(OCc2ccccc2)cc1`, the minimal inhibitory concentration (MIC) in series [1] was 3.12 µg/mL (≈ 7.47 µM); in series [2] it was 6.25 µg/mL (≈ 14.9 µM); in series [3] it was above 50 µg/mL; in series [4] it was above 50 µg/mL.
